The results in this text go back to PubChem BioAssay.

SMILES strings stand for the structures. Activity calls are given as the source filed them.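 The calls were made as follows, unless noted: active = viability loss from added drug above about 55%, and viability with drug at most 40%, in both replicates (limit read from the data, passing the limit was not always enough); inconclusive = both conditions met in only one replicate; inactive = neither replicate meets both conditions.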

Assay [1] can be described thus: HUVEC growth inhibition – cell-based, human, primary screen (AID 575;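 active = viability at or below 30% in both replicate assays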;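 also: 100% = median of untreated cell wells with 0.1% DMSO on each plate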). As to conditions: HUVEC proliferation, CellTiter-Glo luminescence, 72 h; at 10 µM; stronger effect = lower value. Put shortly: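 System: primary human umbilical vein endothelial cells; Quantity: 1250 endothelial cells in each well; Buffer or medium: supplemented EBM, 2% fetal bovine serum; Doses: one dose, 10 µM final, 0.1% DMSO; Incubation: 72 h compound incubation; Technique: ATP-based CellTiter-Glo luminescent read; Evaluation: percent of median DMSO-control luminescence; Controls: vehicle and MePR control wells.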
Background: ATP-based viability assays read luminescence as a measure of living cells.

The nature of assay [2]: growth inhibitors of H69AR lung tumor, primary screen, human, duplicate replicates (AID 580;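 active = viability at or under a set limit in both replicates, limit being median viability minus 3 SD, cut at about 48% in these data, passing the limit was not always enough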;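 also: 100% = mean luminescence of untreated wells and 0% = no signal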). The conditions noted are these: H69AR lung tumor cells viability, ATP luminescence, 72 h; at 10 µM; stronger effect = lower value.
Assay [3] in a line: reversal of MRP1-mediated doxorubicin resistance, pilot screen, H69AR cells, doxorubicin co-treatment (AID 601). The conditions noted are these: CellTiter-Glo, 72 h, at 10 µM; for differential viability (reversal): stronger effect = higher value.
Assay [4] in a line: 384-well plate pilot, post-Golgi transport modulator project, inhibition of yeast transport mutant growth (AID 636; in the data active = inhibition above about 31%). The conditions noted are these: absorbance 615 nm, about 18 h, stronger effect = higher value.
Assay [5] can be described thus: growth suppression of yeast trafficking mutant, preliminary HTS, modulators of trafficking downstream of Golgi apparatus project, 1536-format plate, OD 615 nm (AID 637; in the data active = inhibition above about 30%). As to conditions: yeast transport mutant growth, absorbance 615 nm, 18 h; stronger effect = higher value.
Where [6] appears, read: H69AR cells + 2 uM doxorubicin, measured here: viability with 2 uM doxorubicin, stronger effect = lower value.
[7] abbreviates: H69AR cells, compound alone cytotoxicity.

One may read the viability as a read-out of living cells in per cent, often relative to untreated cells. The term inhibition denotes the change of the read-out against control, counted positive when it falls. With `Nc1cc(C(=O)O)ccc1Nc1ccccc1`, the viability was 86.8% (inactive) in assay [1], 111% (inactive) in assay [2], 99.8% in assay [3] (setting [6]) and 111% in assay [3] (setting [7]). Also, in assay [3] (H69AR cells + 2 uM doxorubicin), the differential viability (reversal) is 11.5% (inactive). The inhibition was -5.06% (inactive) in assay [4] and 2.38% (inactive) in assay [5].

In the case of `O=C(Nc1nc2ccc(S(=O)(=O)N3CCCC3)cc2s1)C1CCCO1` (stereo not given), the viability was 109% (inactive) in assay [1], 97.7% (inactive) in assay [2], 93.9% in assay [3] (setting [6]) and 97.7% in assay [3] (setting [7]). Also, in assay [3] (H69AR cells + 2 uM doxorubicin), the differential viability (reversal) is 3.71% (inactive). Besides, the results for the inhibition in assay [4] and in assay [5] were -2.76% (inactive) and 0% (inactive), respectively.

In the case of `O=C(c1ccncc1)N1CCN(C(=O)c2cccs2)CC1`, the viability in assay [1] is 103% (inactive); in assay [2], 94.6% (inactive); in assay [3] (setting [6]), 89.1%; in assay [3] (setting [7]), 94.6%. Besides, the differential viability (reversal) in assay [3] (H69AR cells + 2 uM doxorubicin) is 5.42% (inactive). Also, the results for the inhibition in assay [4] and in assay [5] were -1.73% (inactive) and -2.38% (inactive), respectively.

Consider `Cc1ccccc1CN1CCN(CC(=O)NCc2ccco2)C1=O`, for which the viability in assay [1] is 101% (inactive); in assay [2], 83% (inactive); in assay [3] (setting [6]), 83.7%; in assay [3] (setting [7]), 83%. Also, the differential viability (reversal) in assay [3] (H69AR cells + 2 uM doxorubicin) is -0.72% (inactive). The inhibition was -1.17% (inactive) in assay [4] and 4.92% (inactive) in assay [5].

As for `CC(C)CN1C(=O)c2ccc(C(=O)Nc3nccs3)cc2C1=O`, the viability in assay [1] is 90.8% (inactive); in assay [2] it was 104% (inactive); in assay [3] (setting [6]) it was 82.6%; in assay [3] (setting [7]), 104%. Also, the differential viability (reversal) in assay [3] (H69AR cells + 2 uM doxorubicin) was 21.4% (inactive). The inhibition is 0.39% (inactive) in assay [4] and 0.63% (inactive) in assay [5].

Consider `CCCSc1nc(N)c(C#N)c(-c2ccc(C)cc2)c1C#N`, for which the viability in assay [1] was 79.6% (inactive); in assay [2] it was 70.3% (inactive); in assay [3] (setting [6]) it was 80.4%; in assay [3] (setting [7]), 70.3%. Further, the differential viability (reversal) in assay [3] (H69AR cells + 2 uM doxorubicin) was -10.1% (inactive). Also, the inhibition is -2.67% (inactive) in assay [4] and 4.76% (inactive) in assay [5].

As to `CCOC(=O)N1CCN(C(=O)C(NS(=O)(=O)c2cccc3nsnc23)c2ccccc2)CC1` (stereo not given), the viability is 100% (inactive) in assay [1], 94.2% (inactive) in assay [2], 101% in assay [3] (setting [6]) and 94.2% in assay [3] (setting [7]). In assay [3] (H69AR cells + 2 uM doxorubicin), the differential viability (reversal) was -6.95% (inactive). Further, the inhibition in assay [4] is -3.38% (inactive); in assay [5], -0.63% (inactive).

Regarding `Cc1ccc(NC(=O)CC2Nc3ccccc3NC2=O)cc1Cl` (stereo not given), the viability was 10.1% (active) in assay [1], 27.8% (active) in assay [2], 44.9% in assay [3] (setting [6]) and 27.8% in assay [3] (setting [7]). For the same molecule, in assay [3] (H69AR cells + 2 uM doxorubicin), the differential viability (reversal) is -17.1% (inactive). The inhibition in assay [4] is -1.17% (inactive); in assay [5] it was -3.49% (inactive).

Take `COc1nc(OC)nc(N2CCC(NC(=O)C(Cc3ccc(C(C)C)cc3)NC(C)=O)CC2)n1` (stereo not given): the viability in assay [1] is 110% (inactive); in assay [2] it was 64.4% (inactive); in assay [3] (setting [6]) it was 68%; in assay [3] (setting [7]) it was 64.4%. Moreover, the differential viability (reversal) in assay [3] (H69AR cells + 2 uM doxorubicin) was -3.67% (inactive). For the same molecule, the inhibition is -7.5% (inactive) in assay [4] and 1.59% (inactive) in assay [5].

`c1ccc(-c2noc(-c3cccnc3)n2)nc1`: the viability in assay [1] is 84.8% (inactive); in assay [2] it was 72.1% (inactive); in assay [3] (setting [6]), 67.5%; in assay [3] (setting [7]), 72.1%. Besides, the differential viability (reversal) in assay [3] (H69AR cells + 2 uM doxorubicin) was 4.56% (inactive). The figures for the inhibition in assay [4] and in assay [5] were -3.77% (inactive) and 6.67% (inactive), respectively.

Turning to `O=C(CSc1nnc2c3cc(F)ccc3nc(-c3ccccc3)n12)N1CCOCC1`, the viability in assay [1] was 77% (inactive); in assay [2], 72.6% (inactive); in assay [3] (setting [6]) it was 72.5%; in assay [3] (setting [7]), 72.6%. Also, the differential viability (reversal) in assay [3] (H69AR cells + 2 uM doxorubicin) is 0.06% (inactive). Moreover, the values for the inhibition in assay [4] and in assay [5] were 0.27% (inactive) and 1.59% (inactive), respectively.

As for `CC(O)CN(Cc1cccc(Cl)c1)CC(C)O` (stereo not given), the viability was 100% (inactive) in assay [1], 99.4% (inactive) in assay [2], 100% in assay [3] (setting [6]) and 99.4% in assay [3] (setting [7]). Moreover, in assay [3] (H69AR cells + 2 uM doxorubicin), the differential viability (reversal) was -0.905% (inactive). Also, the inhibition was -1.32% (inactive) in assay [4] and 4.13% (inactive) in assay [5].

On to `COc1ccc(N(CC(=O)Nc2ccccc2SC)S(C)(=O)=O)cc1OC`, for which the viability is 113% (inactive) in assay [1], 98.2% (inactive) in assay [2], 90.7% in assay [3] (setting [6]) and 98.2% in assay [3] (setting [7]). Moreover, the differential viability (reversal) in assay [3] (H69AR cells + 2 uM doxorubicin) is 7.5% (inactive). Moreover, the inhibition in assay [4] was -2.63% (inactive); in assay [5], 1.75% (inactive).

With `COc1ccc(C(=O)Nc2ccc(S(=O)(=O)Nc3nccnc3OC)cc2)cc1OC`, the viability is 97.4% (inactive) in assay [1], 99.6% (inactive) in assay [2], 88.6% in assay [3] (setting [6]) and 99.6% in assay [3] (setting [7]). Besides, in assay [3] (H69AR cells + 2 uM doxorubicin), the differential viability (reversal) was 11% (inactive). Also, the inhibition was 1.69% (inactive) in assay [4] and 4.6% (inactive) in assay [5].

In the case of `COc1ccc(-c2nnc(-c3ccc(N)cc3)o2)cc1`, the viability was 95.9% (inactive) in assay [1], 88.3% (inactive) in assay [2], 91.1% in assay [3] (setting [6]) and 88.3% in assay [3] (setting [7]). Also, in assay [3] (H69AR cells + 2 uM doxorubicin), the differential viability (reversal) is -2.75% (inactive). For the same molecule, the figures for the inhibition in assay [4] and in assay [5] were -4.13% (inactive) and 3.81% (inactive), respectively.

In the case of `CSC1=C(C#N)C(c2ccc(C)cc2)C2=C(CCCC2=O)N1` (stereo not given), the viability in assay [1] was 91.3% (inactive); in assay [2] it was 77.6% (inactive); in assay [3] (setting [6]) it was 67.5%; in assay [3] (setting [7]) it was 77.6%. The differential viability (reversal) in assay [3] (H69AR cells + 2 uM doxorubicin) is 10.1% (inactive). Also, the inhibition in assay [4] is -2.99% (inactive); in assay [5] it was -0.95% (inactive).

For `CCc1c(C)nc(N)n2c(SCC(=O)N3CCCc4ccccc43)nnc12`, the viability was 107% (inactive) in assay [1], 100% (inactive) in assay [2], 89.1% in assay [3] (setting [6]) and 100% in assay [3] (setting [7]). Further, the differential viability (reversal) in assay [3] (H69AR cells + 2 uM doxorubicin) was 11.3% (inactive). Also, the inhibition in assay [4] was -3.29% (inactive); in assay [5], -0.32% (inactive).

On to `C=CCn1c(=O)c(C(=O)Nc2ccccc2C(=O)OCC)c(O)c2ccccc21`, for which the viability in assay [1] is 84.3% (inactive); in assay [2], 33% (active); in assay [3] (setting [6]), 60%; in assay [3] (setting [7]) it was 33%. Moreover, in assay [3] (H69AR cells + 2 uM doxorubicin), the differential viability (reversal) was -26.9% (inactive). For the same molecule, the figures for the inhibition in assay [4] and in assay [5] were -7.2% (inactive) and 6.83% (inactive), respectively.

For the molecule `CCn1cnc2cc(NCc3cccc(OC)c3O)ccc21`, the viability in assay [1] is 99.3% (inactive); in assay [2] it was 92.3% (inactive); in assay [3] (setting [6]) it was 86.3%; in assay [3] (setting [7]) it was 92.3%. The differential viability (reversal) in assay [3] (H69AR cells + 2 uM doxorubicin) was 5.97% (inactive). For the same molecule, the inhibition was -4.47% (inactive) in assay [4] and 0.32% (inactive) in assay [5].

For the molecule `O=C(c1ccc(-c2ccccc2)cc1)N1CCC(C(=O)N2CCCC2)CC1`, the viability in assay [1] was 97.3% (inactive); in assay [2], 104% (inactive); in assay [3] (setting [6]), 91.4%; in assay [3] (setting [7]) it was 104%. Moreover, the differential viability (reversal) in assay [3] (H69AR cells + 2 uM doxorubicin) is 12.4% (inactive). Further, the inhibition in assay [4] was -6.67% (inactive); in assay [5] it was 5.71% (inactive).
